Source: paper PMC4931877 (The Journal of Pharmacology and Experimental Therapeutics, 2016)

What was measured:
[1] = test system: plasma Aβ40, Aβ42, and total Aβ; assay: SAD study pharmacodynamic effects on plasma Aβ; assay type: in vivo, human
Summary of the method: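 Single oral doses of 10–1200 mg were given as solution or capsule. Blood tubes were inverted and iced, then centrifuged within 30 min at room temperature for 15 min at about 1000g. Plasma was stored at −80°C. Aβ40 and Aβ42 were measured by Luminex duplex immunoassay and total Aβ by MSD, in duplicate.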

[2] = MAD study safety and tolerability; assay type: in vivo, human
Summary of the method: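 Multiple-dose healthy young and elderly subjects were assessed by vital signs, physical examination, 12-lead ECG and clinical laboratory tests. AEs were spontaneously reported or elicited, and their onset, duration, intensity, seriousness, relatedness and action taken were recorded. AEs were coded by MedDRA 12.1 system organ class and preferred term. Columbia suicidality ratings were also collected.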

[3] = biological target: CYP3A4 (Homo sapiens, UniProt P08684); assay: Plasma 4βHC biomarker of CYP3A4 in the MAD study; assay type: in vivo; settings: any treatment cohort of the MAD study
Summary of the method: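 During once-daily multiple dosing, plasma 4β-hydroxycholesterol was quantified by validated LC-MS/MS (LLOQ 2 ng/ml for 50 μl plasma). 4α-Hydroxycholesterol and total cholesterol were measured as normalisation factors.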

[4] = test system: CSF Aβ peptides; assay: SAD study pharmacodynamic effects on CSF Aβ peptides; assay type: in vivo, human
Summary of the method: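 After a single oral dose, CSF was drawn by lumbar cannulation at −1 to 24 h postdose, with predose samples taken at 7–10 AM, and stored at −80°C in polypropylene. Aβ38/40/42 and total Aβ were measured by MSD immunoassay and Aβ37 by 6E10 sandwich immunoassay, in duplicate. Other Aβ fragments were measured by LC-MS/MS (LLOQ 30 pg/ml).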

[5] = MAD study plasma pharmacokinetics; assay type: in vivo, human; settings: for half-life / concentration at 24 h / Cmax: human, plasma, oral; for concentration at 24 h: C24 GM (CV%); for Cmax: Cmax GM (CV%)
Summary of the method: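 EDTA plasma was sampled at 0–24 h postdose on days 1 and 14, intensively on day 28, and at trough on days 5–25. Drug was measured by validated LC-MS/MS. Parameters are noncompartmental, with trapezoidal and log-trapezoidal AUC. Half-life is ln2/k from a least-squares terminal slope on days 14 and 28.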

[6] = test system: brain and CSF Aβ42 and Aβ40; settings: rats; ref Toyn et al., 2016; cited from earlier work
[7] = biological target: T1, UGT1A1 (Homo sapiens, UniProt P22309); assay: UGT1A1 inhibition; assay type: biochemical
T1 sequence (P22309 26-533): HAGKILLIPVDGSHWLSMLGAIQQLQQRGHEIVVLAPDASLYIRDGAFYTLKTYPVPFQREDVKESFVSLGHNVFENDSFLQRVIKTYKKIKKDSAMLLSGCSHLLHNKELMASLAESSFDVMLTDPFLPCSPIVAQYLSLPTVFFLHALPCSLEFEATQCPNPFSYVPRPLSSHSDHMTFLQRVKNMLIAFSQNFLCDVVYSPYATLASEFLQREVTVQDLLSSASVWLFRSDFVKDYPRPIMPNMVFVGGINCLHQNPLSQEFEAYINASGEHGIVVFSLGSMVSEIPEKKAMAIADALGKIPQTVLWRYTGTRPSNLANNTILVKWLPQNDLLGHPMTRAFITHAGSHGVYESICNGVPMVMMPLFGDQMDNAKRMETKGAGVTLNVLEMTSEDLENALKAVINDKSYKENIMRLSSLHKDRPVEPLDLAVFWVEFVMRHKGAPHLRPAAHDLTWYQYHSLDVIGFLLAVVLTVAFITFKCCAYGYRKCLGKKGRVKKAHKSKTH

[8] = 50 mg, MAD panel 1, 50 mg once daily, day 1
[9] = 50 mg, MAD panel 1, 50 mg once daily, day 14
[10] = 50 mg, MAD panel 1, 50 mg once daily, day 28

Sequence of CYP3A4 (P08684 whole entry): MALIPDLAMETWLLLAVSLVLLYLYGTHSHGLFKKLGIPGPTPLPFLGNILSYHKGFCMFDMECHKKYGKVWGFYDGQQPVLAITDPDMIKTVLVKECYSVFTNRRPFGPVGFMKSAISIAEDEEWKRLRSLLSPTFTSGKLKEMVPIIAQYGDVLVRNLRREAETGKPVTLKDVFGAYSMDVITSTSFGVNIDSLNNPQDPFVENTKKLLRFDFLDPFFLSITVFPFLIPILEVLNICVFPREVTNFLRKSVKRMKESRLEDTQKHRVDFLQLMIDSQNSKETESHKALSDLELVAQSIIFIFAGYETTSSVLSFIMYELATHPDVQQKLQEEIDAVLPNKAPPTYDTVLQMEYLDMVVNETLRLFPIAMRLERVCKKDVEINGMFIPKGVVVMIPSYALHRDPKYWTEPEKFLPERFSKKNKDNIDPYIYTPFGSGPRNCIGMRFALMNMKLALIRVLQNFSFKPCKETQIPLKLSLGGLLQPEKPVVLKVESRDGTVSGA

CNc1nc(Nc2ccc(-n3cnc(C)n3)c(OC)c2)nc2c1CC[C@H]2c1ccc(F)cc1 [BMS-932481, (S)-7-(4-fluorophenyl)-N2-(3-methoxy-4-(3-methyl-1H-1,2,4-triazol-1-yl)phenyl)-N4-methyl-6,7-dihydro-5H-cyclopenta[d]pyrimidine-2,4-diamine]
change in plasma total Aβ ([1]; single dose cohorts): No changes
effect on plasma Aβ42 and Aβ40 ([1]; single-dose): dose-dependently decreased
ECG- or vital sign–related AEs ([2]; MAD): no ECG- or vital sign–related AEs
subjects with increases in total bilirubin ([2]; MAD 50 mg, three of six): 50%
subjects with low leukocyte counts ([2]; MAD 50 mg, three of six): 50%
subjects with increases in total bilirubin ([2]; MAD 100 mg, three of six): 50%
subjects with increases in bilirubin ([2]; MAD 200 mg, five of six): 83%
subjects with low estimated creatinine clearance ([2]; MAD 200 mg, three of six): 50%
subjects with low leukocyte counts ([2]; MAD 200 mg, three of six): 50%
AEs ([2]; MAD, 50 mg): 5 (83.3) n (%)
Deaths ([2]; MAD, 50 mg): 0 n (%)
Discontinuation due to AEs ([2]; MAD, 50 mg): 0 n (%)
Elevated ALT (marked laboratory abnormality) ([2]; MAD, 50 mg): 0 n (%)
Elevated bilirubin (marked laboratory abnormality) ([2]; MAD, 50 mg): 3 (50.0) n (%)
Elevates AST (marked laboratory abnormality) ([2]; MAD, 50 mg): 0 n (%)
Low hematocrit (marked laboratory abnormality) ([2]; MAD, 50 mg): 1 (16.7) n (%)
Low hemoglobin (marked laboratory abnormality) ([2]; MAD, 50 mg): 2 (33.3) n (%)
Low leukocytes (marked laboratory abnormality) ([2]; MAD, 50 mg): 3 (50.0) n (%)
Low lymphocytes (marked laboratory abnormality) ([2]; MAD, 50 mg): 1 (16.7) n (%)
Low neutrophils (marked laboratory abnormality) ([2]; MAD, 50 mg): 0 n (%)
SAEs ([2]; MAD, 50 mg): 0 n (%)
Treatment-related AEs ([2]; MAD, 50 mg): 3 (50.0) n (%)
AEs ([2]; MAD, 100 mg): 4 (66.7) n (%)
Deaths ([2]; MAD, 100 mg): 0 n (%)
Discontinuation due to AEs ([2]; MAD, 100 mg): 0 n (%)
Elevated ALT (marked laboratory abnormality) ([2]; MAD, 100 mg): 0 n (%)
Elevated bilirubin (marked laboratory abnormality) ([2]; MAD, 100 mg): 3 (50.0) n (%)
Elevates AST (marked laboratory abnormality) ([2]; MAD, 100 mg): 0 n (%)
Low hematocrit (marked laboratory abnormality) ([2]; MAD, 100 mg): 1 (16.7) n (%)
Low hemoglobin (marked laboratory abnormality) ([2]; MAD, 100 mg): 1 (16.7) n (%)
Low leukocytes (marked laboratory abnormality) ([2]; MAD, 100 mg): 1 (16.7) n (%)
Low lymphocytes (marked laboratory abnormality) ([2]; MAD, 100 mg): 0 n (%)
Low neutrophils (marked laboratory abnormality) ([2]; MAD, 100 mg): 1 (16.7) n (%)
SAEs ([2]; MAD, 100 mg): 0 n (%)
Treatment-related AEs ([2]; MAD, 100 mg): 1 (16.7) n (%)
AEs ([2]; MAD, 200 mg): 6 (100.0) n (%)
Deaths ([2]; MAD, 200 mg): 0 n (%)
Discontinuation due to AEs ([2]; MAD, 200 mg): 2 (33.3) n (%)
Elevated ALT (marked laboratory abnormality) ([2]; MAD, 200 mg): 4 (66.7) n (%)
Elevated bilirubin (marked laboratory abnormality) ([2]; MAD, 200 mg): 5 (83.3) n (%)
Elevates AST (marked laboratory abnormality) ([2]; MAD, 200 mg): 2 (33.3) n (%)
Low hematocrit (marked laboratory abnormality) ([2]; MAD, 200 mg): 0 n (%)
Low hemoglobin (marked laboratory abnormality) ([2]; MAD, 200 mg): 1 (16.7) n (%)
Low leukocytes (marked laboratory abnormality) ([2]; MAD, 200 mg): 3 (50.0) n (%)
Low lymphocytes (marked laboratory abnormality) ([2]; MAD, 200 mg): 0 n (%)
Low neutrophils (marked laboratory abnormality) ([2]; MAD, 200 mg): 2 (33.3) n (%)
SAEs ([2]; MAD, 200 mg): 2 (33.3) n (%)
Treatment-related AEs ([2]; MAD, 200 mg): 4 (66.7) n (%)
subjects with AEs ([2]; MAD, 15 subjects): 83.3%
AEs ([2]; MAD, all BMS-932481 doses): 15 (83.3) n (%)
Deaths ([2]; MAD, all BMS-932481 doses): 0 n (%)
Discontinuation due to AEs ([2]; MAD, all BMS-932481 doses): 2 (11.1) n (%)
Elevated ALT (marked laboratory abnormality) ([2]; MAD, all BMS-932481 doses): 4 (22.2) n (%)
Elevated bilirubin (marked laboratory abnormality) ([2]; MAD, all BMS-932481 doses): 11 (61.1) n (%)
Elevates AST (marked laboratory abnormality) ([2]; MAD, all BMS-932481 doses): 2 (11.1) n (%)
Low hematocrit (marked laboratory abnormality) ([2]; MAD, all BMS-932481 doses): 2 (11.1) n (%)
Low hemoglobin (marked laboratory abnormality) ([2]; MAD, all BMS-932481 doses): 4 (22.2) n (%)
Low leukocytes (marked laboratory abnormality) ([2]; MAD, all BMS-932481 doses): 7 (38.9) n (%)
Low lymphocytes (marked laboratory abnormality) ([2]; MAD, all BMS-932481 doses): 1 (5.6) n (%)
Low neutrophils (marked laboratory abnormality) ([2]; MAD, all BMS-932481 doses): 3 (16.7) n (%)
SAEs ([2]; MAD, all BMS-932481 doses): 2 (11.1) n (%)
Treatment-related AEs ([2]; MAD, all BMS-932481 doses): 8 (44.4) n (%)
subjects with treatment-related AEs ([2]; MAD, eight subjects): 44.4%
CSF Aβ42 lowering at exposures at which increases in liver enzymes were observed ([2]; after multiple dosing): greater than 70%
changes in 4βHC levels [3]: no significant changes
effect on CSF Aβ39 [4]: appeared to lower
effect on shorter CSF fragments Aβ14, Aβ15, and Aβ34 [4]: no effect
degree of CSFAβ42 lowering, elderly versus young ([4]; largely due to higher exposures in elderly): greater in elderly than in young
steady state achieved ([5]; MAD 50- and 100-mg dose groups): ≤ 14 days
dose proportionality of plasma exposure ([5]; MAD day 14): greater than dose proportionality
slope for AUCτ versus dose ([5]; MAD day 14, 95% CI, 1.03–1.88, r^2 = 0.81): 1.46
slope for Cmax versus dose ([5]; MAD day 14, 95% CI, 1.06–1.67, r^2 = 0.9): 1.36
dose proportionality of plasma exposure ([5]; first dose (day 1) of multiple-dose administrations, 50 to 200 mg): dose proportional
half-life ([5]; 50 mg): 24 h
concentration at 24 h [5, 8]: 0.047 µg/mL
concentration at 24 h [5, 9]: 0.204 µg/mL
concentration at 24 h [5, 10]: 0.165 µg/mL
Cmax [5, 8]: 0.134 µg/mL
Cmax [5, 9]: 0.323 µg/mL
Cmax [5, 10]: 0.293 µg/mL
half-life ([5]; 100 mg): 29 h
concentration at 24 h ([5]; 100 mg, MAD panel 2, 100 mg once daily, day 1): 0.087 µg/mL
half-life ([5]; 200 mg): 37 h
concentration at 24 h ([5]; 200 mg, MAD panel 3, 200 mg once daily, day 1): 0.22 µg/mL
accumulation after multiple dosing ([5]; multiple dosing): approximately 3 fold
Aβ42 and Aβ40 lowering in both the brain and CSF [6]: dose-dependent
IC50 [7]: 1.34 µM
